This is an account of results in ChEMBL document CHEMBL3271988, “Nitrogen analogues of 1,4-benzoquinones. Activities against the ascitic sarcoma 180 of mice” (J Med Chem, 1978).

Each structure is given as a SMILES string. Activity calls are given as the source filed them. The calls are words filed in the database; no cut-off is given here.

Data set [1] is described as follows: Half life of the compound in water at pH 7 at 25 degC by spectrophotometry. The class given is physicochemical. In a few lines: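 Compound dissolved in absolute ethanol, then diluted into 0.01 M Tris buffer brought to pH 7 with HCl, 25 °C. Absorbance at λmax followed over hours or days; log absorbance vs time fitted by least squares, rate constant and half-time taken from the slope.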

Data set [2] can be described thus: Acute toxicity in single ip dosed Swiss mouse assessed as death up to 5 days. Particulars: in vivo. The class given is organism-based. In a few lines: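 Male Swiss mice given one ip dose. LD50 taken as the single dose killing 50% of animals within 5 days.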
The test system of data set [3] is Sarcoma-180. The experiment in a line: Antitumor activity against mouse Sarcoma 180 cells allografted in Swiss mouse at 6 mg/kg, ip three doses were given at 24 hrs interval starting 24 hrs after allograft injection relative to control. In kind it is functional. Particulars: route intraperitoneal. The gist of the method: (§1)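 Swiss mice received 10^6 ascitic sarcoma 180 cells ip, then three ip doses 24 h apart starting at 24 h. Controls got isotonic salt solution on the same schedule. T/C% is mean survival time of treated over controls (6 mice per group).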

The test system of data set [4] is Sarcoma-180. The data set can be described thus: Antitumor activity against mouse Sarcoma 180 cells allografted in Swiss mouse assessed as survival time at 6 mg/kg, ip three doses were given at 24 hrs interval starting 24 hrs after allograft injection relative to control. In kind it is functional. To be noted: route intraperitoneal. The gist of the method:
(§2)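 Swiss mice inoculated ip with 10^6 ascitic sarcoma 180 cells. Compound given ip daily ×3 at 24-h intervals, starting 24 h after inoculation. Controls received isotonic saline on the same schedule; 6 mice per group. Mice alive at 60 days counted as 60 days in mean survival (±SD).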

The test system of data set [5] is Sarcoma-180. The experiment in a line: Antitumor activity against mouse Sarcoma 180 cells allografted in Swiss mouse assessed as weight gain at 6 mg/kg, ip three doses were given at 24 hrs interval starting 24 hrs after allograft injection measured after 3 days relative to control. In kind it is functional. Particulars: route intraperitoneal. In a few lines: (§3)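 Ascitic sarcoma 180 model in Swiss mice: 10^6 cells ip, then three ip doses at 24-h intervals beginning 24 h later. Mice were weighed 1 day after cell injection and again 3 days later (24 h after the third dose). Percent weight gain of treated mice was compared with saline-treated controls on the same schedule.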

Data set [6] is described as follows: Redox potential of the compound in alcohol-water solution. To be noted: buffer.
Data set [7] relates to Sarcoma-180. The experiment in a line: Antitumor activity against mouse Sarcoma 180 cells allografted in Swiss mouse assessed as cure at 6 mg/kg, ip three doses were given at 24 hrs interval starting 24 hrs after allograft injection measured after 60 days. The class given is functional, organism-based. Further details: dose 6 mg/kg. The gist of the method: (§4)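 Swiss mice given 10^6 ascitic sarcoma 180 cells ip. Starting 24 h later, three ip doses were given 24 h apart. Controls got isotonic salt solution on the same schedule. A cure was a mouse alive with no evidence of cancer cells 60 days after cell injection, reported per 6 mice.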

In data set [8] the test system is Sarcoma-180. The data set can be described thus: Antitumor activity against mouse Sarcoma 180 cells allografted in Swiss mouse assessed as survival at 6 mg/kg, ip three doses were given at 24 hrs interval starting 24 hrs after allograft injection measured after 5 days. In kind it is functional, organism-based. Set-up: dose 6 mg/kg. In a few lines: (§5)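 Swiss mice were injected ip with 10^6 ascitic sarcoma 180 cells. Three daily ip doses followed, the first 24 h after cell injection. The read-out was the number of mice surviving at 5 days, out of 6 treated.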

Data set [9] concerns Sarcoma-180. The experiment in a line: Antitumor activity against mouse Sarcoma 180 cells allografted in Swiss mouse assessed as survival time at 10 mg/kg, ip three doses were given at 24 hrs interval starting 24 hrs after allograft injection relative to control. The class given is functional. Particulars: route intraperitoneal. In a few lines: as §2
Data set [10] relates to Sarcoma-180. The experiment in a line: Antitumor activity against mouse Sarcoma 180 cells allografted in Swiss mouse at 10 mg/kg, ip three doses were given at 24 hrs interval starting 24 hrs after allograft injection relative to control. In kind it is functional. Particulars: route intraperitoneal. In a few lines:
as §1

Data set [11] relates to Sarcoma-180. The data set can be described thus: Antitumor activity against mouse Sarcoma 180 cells allografted in Swiss mouse assessed as survival at 10 mg/kg, ip three doses were given at 24 hrs interval starting 24 hrs after allograft injection measured after 5 days. In kind it is functional, organism-based. Further details: dose 10 mg/kg. The gist of the method: as §5

The test system of data set [12] is Sarcoma-180. The experiment in a line: Antitumor activity against mouse Sarcoma 180 cells allografted in Swiss mouse assessed as weight gain at 10 mg/kg, ip three doses were given at 24 hrs interval starting 24 hrs after allograft injection measured after 3 days relative to control. In kind it is functional. Particulars: route intraperitoneal. The gist of the method:
as §3

Data set [13] has as its system Sarcoma-180. The data set can be described thus: Antitumor activity against mouse Sarcoma 180 cells allografted in Swiss mouse assessed as cure at 10 mg/kg, ip three doses were given at 24 hrs interval starting 24 hrs after allograft injection measured after 60 days. In kind it is functional, organism-based. Set-up: dose 10 mg/kg. The gist of the method:
as §4

For data set [14], the system named is Sarcoma-180. The experiment in a line: Antitumor activity against mouse Sarcoma 180 cells allografted in Swiss mouse assessed as survival time at 3 mg/kg, ip three doses were given at 24 hrs interval starting 24 hrs after allograft injection relative to control. The class given is functional. Particulars: route intraperitoneal. In a few lines:
as §2

The subject of data set [15] is Sarcoma-180. The data set can be described thus: Antitumor activity against mouse Sarcoma 180 cells allografted in Swiss mouse at 3 mg/kg, ip three doses were given at 24 hrs interval starting 24 hrs after allograft injection relative to control. To be noted: route intraperitoneal. The class given is functional. The gist of the method: as §1
Data set [16] concerns Sarcoma-180. The experiment in a line: Antitumor activity against mouse Sarcoma 180 cells allografted in Swiss mouse assessed as weight gain at 3 mg/kg, ip three doses were given at 24 hrs interval starting 24 hrs after allograft injection measured after 3 days relative to control. In kind it is functional. To be noted: route intraperitoneal. The gist of the method:
as §3

For data set [17], the system named is Sarcoma-180. The data set can be described thus: Antitumor activity against mouse Sarcoma 180 cells allografted in Swiss mouse assessed as survival at 3 mg/kg, ip three doses were given at 24 hrs interval starting 24 hrs after allograft injection measured after 5 days. In kind it is functional, organism-based. Set-up: dose 3 mg/kg. In a few lines:
as §5

Data set [18] relates to Sarcoma-180. The data set can be described thus: Antitumor activity against mouse Sarcoma 180 cells allografted in Swiss mouse assessed as weight gain at 15 mg/kg, ip three doses were given at 24 hrs interval starting 24 hrs after allograft injection measured after 3 days relative to control. The class given is functional. Particulars: route intraperitoneal. The gist of the method:
as §3

For data set [19], the system named is Sarcoma-180. The data set can be described thus: Antitumor activity against mouse Sarcoma 180 cells allografted in Swiss mouse assessed as survival time at 15 mg/kg, ip three doses were given at 24 hrs interval starting 24 hrs after allograft injection relative to control. In kind it is functional. To be noted: route intraperitoneal. The gist of the method:
as §2

In data set [20] the test system is Sarcoma-180. The experiment in a line: Antitumor activity against mouse Sarcoma 180 cells allografted in Swiss mouse assessed as cure at 15 mg/kg, ip three doses were given at 24 hrs interval starting 24 hrs after allograft injection measured after 60 days. Set-up: dose 15 mg/kg. In kind it is functional, organism-based. In a few lines:
as §4

Data set [21] deals with Sarcoma-180. The data set can be described thus: Antitumor activity against mouse Sarcoma 180 cells allografted in Swiss mouse at 15 mg/kg, ip three doses were given at 24 hrs interval starting 24 hrs after allograft injection relative to control. In kind it is functional. To be noted: route intraperitoneal. In a few lines:
as §1

Data set [22] concerns Sarcoma-180. The data set can be described thus: Antitumor activity against mouse Sarcoma 180 cells allografted in Swiss mouse assessed as survival at 15 mg/kg, ip three doses were given at 24 hrs interval starting 24 hrs after allograft injection measured after 5 days. The class given is functional, organism-based. Further details: dose 15 mg/kg. The gist of the method: as §5

In data set [23] the test system is Sarcoma-180. The data set can be described thus: Antitumor activity against mouse Sarcoma 180 cells allografted in Swiss mouse assessed as survival time at 20 mg/kg, ip three doses were given at 24 hrs interval starting 24 hrs after allograft injection relative to control. To be noted: route intraperitoneal. The class given is functional. The gist of the method:
as §2

The test system of data set [24] is Sarcoma-180. The data set can be described thus: Antitumor activity against mouse Sarcoma 180 cells allografted in Swiss mouse at 20 mg/kg, ip three doses were given at 24 hrs interval starting 24 hrs after allograft injection relative to control. In kind it is functional. To be noted: route intraperitoneal. In a few lines: as §1
For data set [25], the system named is Sarcoma-180. The data set can be described thus: Antitumor activity against mouse Sarcoma 180 cells allografted in Swiss mouse assessed as cure at 20 mg/kg, ip three doses were given at 24 hrs interval starting 24 hrs after allograft injection measured after 60 days. Further details: dose 20 mg/kg. The class given is functional, organism-based. In a few lines:
as §4

Data set [26] has as its system Sarcoma-180. The data set can be described thus: Antitumor activity against mouse Sarcoma 180 cells allografted in Swiss mouse assessed as weight gain at 20 mg/kg, ip three doses were given at 24 hrs interval starting 24 hrs after allograft injection measured after 3 days relative to control. To be noted: route intraperitoneal. The class given is functional. The gist of the method: as §3

The test system of data set [27] is Sarcoma-180. The experiment in a line: Antitumor activity against mouse Sarcoma 180 cells allografted in Swiss mouse assessed as survival at 20 mg/kg, ip three doses were given at 24 hrs interval starting 24 hrs after allograft injection measured after 5 days. The class given is functional, organism-based. Further details: dose 20 mg/kg. The gist of the method: as §5

In general, half-life refers to the time in which the quantity being followed falls by half. Lower therefore signals rapid decline. Usually LD50 stands for the dose expected to kill half of the subjects tested. Usually T/C stands for the ratio of treated to control. Compound `CC1=C/C(=N\c2ccc(N(C)C)cc2)C=CC1=O` showed a half-life in data set [1] of 83.8 days. Besides, the LD50 at 120 h in [2] was 27 mg/kg. In the data set with Sarcoma-180 [3], this compound showed a T/C of 127%. The Survival in the data set on Sarcoma-180 [4] was 18 days. In addition, the Activity in the data set with Sarcoma-180 [5] is recorded as -0.6%. This compound showed a Redox potential in [6] of 0.604 V. Further, in the data set with Sarcoma-180 [7], the result was inactive. In the data set with Sarcoma-180 [8], the result was Active.
On to `O=C1C(Cl)=CC(=NCl)C=C1Cl`, for which, in the data set on Sarcoma-180 [9], the Survival worked out at 25.3 days. The compound further showed a half-life in [1] of 1.67 days. Besides, in the data set on Sarcoma-180 [10], the T/C is given as 220%. In addition, the 50% lethal dose (LD50) at 120 h in data set [2] turned out to be 20 mg/kg. Besides, in the data set with Sarcoma-180 [11], the result was Active. Besides, the Activity in the data set on Sarcoma-180 [12] is -14.2%. Moreover, in the data set on Sarcoma-180 [13], the outcome was inactive. Besides, in data set [6], the Redox potential is given as 0.659 V.
Turning to `CC(=O)NC1=C/C(=N\c2ccc(N(C)C)cc2)C=CC1=O`, the LD50 at 120 h in data set [2] came out at 70 mg/kg. Further, the Survival in the data set on Sarcoma-180 [14] worked out at 26.8 days. The same compound displayed a T/C with Sarcoma-180 [15] of 194%. Also, in [6], the Redox potential came to 0.58 V. The Activity with Sarcoma-180 [16] came to 4.3%. Also, the outcome in the data set with Sarcoma-180 [17] was Active.
As for `O=C1C=CC(=NBr)C=C1`, the Activity with Sarcoma-180 [18] is recorded as -3.8%. In data set [2], the median lethal dose (LD50) at 120 h turned out to be 40 mg/kg. In [6], this compound gave a Redox potential of 0.518 V. Moreover, the Survival with Sarcoma-180 [19] was 15.5 days. Further, the outcome with Sarcoma-180 [20] was inactive. The T/C with Sarcoma-180 [21] worked out at 145%. Besides, in the data set with Sarcoma-180 [22], the result was Active.
Take `CN(C)c1ccc(/N=C2/C=CC(=O)C(Cl)=C2)cc1`: the half-life in data set [1] was 19.9 days. The 50% lethal dose (LD50) at 120 h in data set [2] came out at 100 mg/kg. The same compound yielded a Redox potential in data set [6] of 0.658 V. In addition, the Survival with Sarcoma-180 [23] was determined as 33.3 days. This compound also showed a T/C with Sarcoma-180 [24] of 256%. The result with Sarcoma-180 [25] was inactive. For the same compound, in the data set with Sarcoma-180 [26], the Activity turned out to be 9%. For the same compound, the outcome in the data set on Sarcoma-180 [27] was Active.
